Active and inactive are the calls of the source. The calls are words filed in the database; no cut-off is given here.
Columns and labels:
[1] = biological target: Vascular endothelial growth factor receptor 3 (Homo sapiens, UniProt P35916); experiment: Inhibition of VEGFR3 (unknown origin) in presence of [gamma-33P]ATP
[2] = biological target: Maternal embryonic leucine zipper kinase (Homo sapiens) (UniProt Q14680); experiment: Inhibition of MELK (unknown origin) at 10 micromol/L in presence of [gamma-33P]ATP relative to control; settings: dose 10.0 µmol/L
[3] = biological target: Serine/threonine-protein kinase Nek7 (Homo sapiens) (UniProt Q8TDX7); experiment: Inhibition of N-terminal His6-tagged recombinant human NEK7 (2 to end residues) expressed in baculovirus infected Sf21 cells assessed as residual activity at 0.1 uM relative to control
[4] = biological target: cAMP-dependent protein kinase catalytic subunit PRKX (Homo sapiens) (UniProt P51817); experiment: Inhibition of N-terminal 6His-tagged recombinant full-length human PrKX expressed in baculovirus infected Sf21 cells assessed as residual activity at 0.1 uM relative to control
[5] = biological target: Rho-associated protein kinase 1 (Homo sapiens) (UniProt Q13464); experiment: Inhibition of N-terminal His6-tagged recombinant human ROCK-I (17 to 535 residues) expressed in baculovirus infected Sf21 cells assessed as residual activity at 0.1 uM relative to control
[6] = biological target: Tyrosine-protein kinase ABL2 (Mus musculus) (UniProt Q4JIM5); experiment: Inhibition of N-terminal His6-tagged recombinant mouse Arg (27 to end residues) expressed in Sf21 cells assessed as residual activity at 1 uM relative to control
[7] = biological target: NUAK family SNF1-like kinase 1 (Homo sapiens) (UniProt O60285); experiment: Inhibition of N-terminal 6His-tagged recombinant human ARK5 (2 to end residues) expressed in baculovirus infected Sf21 cells assessed as residual activity at 1 uM relative to control
[8] = biological target: Casein kinase I isoform delta (Homo sapiens) (UniProt P48730); experiment: Inhibition of N-terminal GST-tagged recombinant human CK1delta (1 to 294 residues) expressed in E. coli assessed as residual activity at 1 uM relative to control
SF-295 = experiment: Antiproliferative activity against human SF-295 cells assessed as inhibition of cell growth incubated for 72 hrs by cell-titer glo assay; format: functional, cell-based; settings: SF-295, 72 h
In short: (§1)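 Cells from ATCC or ECACC, kept in supplier-recommended medium with 1% penicillin-streptomycin at 37°C, 5% CO₂. Seeded at 10,000–30,000/cm² (adherent) or 100,000/mL (nonadherent) in medium with 10% fetal calf serum. Dosed after 24 h in duplicate with serial dilutions. Viable cells read by CellTiter-Glo 72 h later. IC50 from sigmoidal fit. At least two independent experiments.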

SH-SY5Y = experiment: Antiproliferative activity against human SH-SY5Y cells assessed as inhibition of cell growth incubated for 72 hrs by cell-titer glo assay; format: functional, cell-based
SK-N-MC = experiment: Antiproliferative activity against human SK-N-MC cells assessed as inhibition of cell growth incubated for 72 hrs by cell-titer glo assay; format: functional, cell-based
MDA-MB-436 = experiment: Antiproliferative activity against human MDA-MB-436 cells assessed as inhibition of cell growth incubated for 72 hrs by cell-titer glo assay; format: functional, cell-based; settings: MDA-MB-436, 72 h
In short: (§2)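 Cells seeded at 10,000–30,000/cm² (adherent) or 100,000/mL (nonadherent) in medium with 10% fetal calf serum; after 24 h, treated in duplicate with serial dilutions for 72 h. Viable cell number read by CellTiter-Glo luminescence; IC50 from sigmoidal fit; at least two independent experiments.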

MFM-223 = experiment: Antiproliferative activity against human MFM-223 cells assessed as inhibition of cell growth incubated for 72 hrs by cell-titer glo assay; format: functional, cell-based; settings: MFM-223, 72 h; in short: as §1
HCC1395 = experiment: Antiproliferative activity against human HCC1395 cells assessed as inhibition of cell growth incubated for 72 hrs by cell-titer glo assay; format: functional, cell-based; settings: HCC1395, 72 h; in short: as §2
HeLa = experiment: Antiproliferative activity against human HeLa cells assessed as inhibition of cell growth incubated for 72 hrs by cell-titer glo assay; format: functional, cell-based; in short: as §2
HT-29 = experiment: Antiproliferative activity against human HT-29 cells assessed as inhibition of cell growth incubated for 72 hrs by cell-titer glo assay; format: functional, cell-based; settings: HT-29, 72 h; in short: as §2
A498 = experiment: Antiproliferative activity against human A498 cells assessed as inhibition of cell growth incubated for 72 hrs by cell-titer glo assay; format: functional, cell-based; settings: A498, 72 h
In short: (§3)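 Cells seeded 10,000–30,000/cm² (adherent) or 100,000/mL (suspension) in medium with 10% fetal calf serum; after 24 h treated in duplicate with serial dilutions for 72 h. Viable cells read by CellTiter-Glo luminescence; IC50 from sigmoidal fit; at least two independent experiments.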

NCI-H322M = experiment: Antiproliferative activity against human NCI-H322M cells assessed as inhibition of cell growth incubated for 72 hrs by cell-titer glo assay; format: functional, cell-based; in short: as §1
HOP-62 = experiment: Antiproliferative activity against human HOP-62 cells assessed as inhibition of cell growth incubated for 72 hrs by cell-titer glo assay; format: functional, cell-based; settings: HOP-62, 72 h; in short: as §2
A-431 = experiment: Antiproliferative activity against human A-431 cells assessed as inhibition of cell growth incubated for 72 hrs by cell-titer glo assay; format: functional, cell-based; settings: A-431, 72 h; in short: as §3
CCRF-CEM = experiment: Antiproliferative activity against human CCRF-CEM cells assessed as inhibition of cell growth incubated for 72 hrs by cell-titer glo assay; format: functional, cell-based; in short: as §3
[9] = Antiproliferative activity against human AML-NS8 cells assessed as inhibition of cell growth incubated for 72 hrs by cell-titer glo assay; format: functional, cell-based; settings: AML-NS8, 72 h; in short: as §3
MOLT-4 = experiment: Antiproliferative activity against human MOLT-4 cells assessed as inhibition of cell growth incubated for 72 hrs by cell-titer glo assay; format: functional, cell-based; settings: MOLT-4, 72 h; in short: as §1
Toledo = experiment: Antiproliferative activity against human Toledo cells assessed as inhibition of cell growth incubated for 72 hrs by cell-titer glo assay; format: functional, cell-based
SU-DHL10 = experiment: Antiproliferative activity against human SU-DHL-10 cells assessed as inhibition of cell growth incubated for 72 hrs by cell-titer glo assay; format: functional, cell-based; settings: SU-DHL10, 72 h
[10] = Cmax in nu/nu mouse at 10 mg/kg, iv by LC-MS analysis; format: ADME, organism-based; settings: in vivo
[11] = Half-life in nu/nu mouse at 10 mg/kg, po by LC-MS analysis; format: ADME, organism-based; settings: in vivo
[12] = Cmax in nu/nu mouse at 10 mg/kg, po by LC-MS analysis; format: ADME, organism-based; settings: in vivo
[13] = Cmax in Sprague-Dawley rat at 10 mg/kg, po by LC-MS analysis; format: ADME, organism-based; settings: in vivo
HCT-116 = experiment: Antitumor activity against human HCT-116 cells xenografted in nu/nu mouse assessed as tumor growth inhibition at 45 mg/kg, iv administered for 3 days relative to control; format: functional; settings: HCT-116, 72 h, time 3 day, read-out: TGI
[14] = Toxicity in nu/nu mouse xenografted with human HCT-116 cells assessed as body weight loss at 45 mg/kg, iv administered for 3 days; format: organism-based; settings: in vivo, 72 h, time 3 day
A2780 = experiment: In vivo inhibition of PLK1 in human A2780 cells xenografted in nu/nu mouse assessed as decreased TCTP phosphorylation on Ser46 at 60 mg/kg, po administered for 2 hrs by immunohistochemistry analysis; format: functional, organism-based

NUAK family SNF1-like kinase 1 (Homo sapiens), sequence (O60285 whole entry, the tested form may be a part, canonical isoform): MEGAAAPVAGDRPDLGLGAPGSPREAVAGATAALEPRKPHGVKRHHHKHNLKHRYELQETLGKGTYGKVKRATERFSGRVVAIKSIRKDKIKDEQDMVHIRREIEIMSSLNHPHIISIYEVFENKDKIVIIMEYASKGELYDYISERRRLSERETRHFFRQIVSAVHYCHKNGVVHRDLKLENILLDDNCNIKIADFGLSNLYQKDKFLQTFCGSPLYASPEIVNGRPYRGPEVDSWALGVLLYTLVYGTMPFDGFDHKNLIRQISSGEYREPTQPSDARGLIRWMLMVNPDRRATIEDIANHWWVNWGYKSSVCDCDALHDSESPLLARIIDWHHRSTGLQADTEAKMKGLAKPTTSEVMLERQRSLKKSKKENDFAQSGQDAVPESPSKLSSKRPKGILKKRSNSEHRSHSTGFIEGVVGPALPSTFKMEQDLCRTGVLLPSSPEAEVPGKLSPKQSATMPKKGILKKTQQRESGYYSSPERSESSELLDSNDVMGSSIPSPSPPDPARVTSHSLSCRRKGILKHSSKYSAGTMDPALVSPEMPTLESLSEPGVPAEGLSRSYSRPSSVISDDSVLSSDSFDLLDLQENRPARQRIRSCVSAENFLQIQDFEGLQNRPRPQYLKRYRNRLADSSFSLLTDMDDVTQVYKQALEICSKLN
Serine/threonine-protein kinase Nek7 (Homo sapiens), sequence (Q8TDX7 whole entry, looked up): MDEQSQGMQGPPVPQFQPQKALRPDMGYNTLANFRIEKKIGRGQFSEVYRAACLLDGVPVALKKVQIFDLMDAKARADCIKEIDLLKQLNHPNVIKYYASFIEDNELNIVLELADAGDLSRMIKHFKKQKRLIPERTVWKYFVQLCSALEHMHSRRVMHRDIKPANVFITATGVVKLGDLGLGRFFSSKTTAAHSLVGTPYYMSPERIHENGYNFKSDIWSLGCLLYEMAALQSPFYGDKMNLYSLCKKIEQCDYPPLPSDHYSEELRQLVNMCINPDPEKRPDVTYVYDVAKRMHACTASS
cAMP-dependent protein kinase catalytic subunit PRKX (Homo sapiens), sequence (P51817 whole entry, the tested form may be a part): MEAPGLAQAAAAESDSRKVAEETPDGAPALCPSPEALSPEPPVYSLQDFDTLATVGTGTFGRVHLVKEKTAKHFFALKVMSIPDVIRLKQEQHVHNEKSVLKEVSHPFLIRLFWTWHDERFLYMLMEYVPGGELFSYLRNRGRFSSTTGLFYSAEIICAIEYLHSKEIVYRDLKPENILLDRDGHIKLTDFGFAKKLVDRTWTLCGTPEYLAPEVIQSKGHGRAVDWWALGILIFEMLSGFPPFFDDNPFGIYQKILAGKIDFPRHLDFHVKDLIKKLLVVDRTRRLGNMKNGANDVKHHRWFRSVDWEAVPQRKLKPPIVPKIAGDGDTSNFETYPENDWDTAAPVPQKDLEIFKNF
Maternal embryonic leucine zipper kinase (Homo sapiens), sequence (Q14680 whole entry, looked up): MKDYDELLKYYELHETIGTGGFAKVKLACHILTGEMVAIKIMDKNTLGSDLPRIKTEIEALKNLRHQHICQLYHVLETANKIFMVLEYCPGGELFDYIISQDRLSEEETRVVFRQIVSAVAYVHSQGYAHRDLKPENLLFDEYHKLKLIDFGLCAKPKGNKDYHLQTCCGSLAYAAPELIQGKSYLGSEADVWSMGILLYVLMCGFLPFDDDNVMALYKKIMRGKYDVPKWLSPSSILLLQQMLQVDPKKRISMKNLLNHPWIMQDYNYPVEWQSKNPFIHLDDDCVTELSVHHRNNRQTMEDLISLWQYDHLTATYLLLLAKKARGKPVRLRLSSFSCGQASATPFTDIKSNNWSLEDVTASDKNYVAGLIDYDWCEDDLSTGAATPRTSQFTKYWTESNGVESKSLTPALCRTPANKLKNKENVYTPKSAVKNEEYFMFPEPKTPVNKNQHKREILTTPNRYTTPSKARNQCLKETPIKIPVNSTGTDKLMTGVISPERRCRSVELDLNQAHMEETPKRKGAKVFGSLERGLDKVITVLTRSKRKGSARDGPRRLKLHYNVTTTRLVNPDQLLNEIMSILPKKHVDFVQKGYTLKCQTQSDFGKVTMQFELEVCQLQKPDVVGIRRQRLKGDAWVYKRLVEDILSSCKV
Rho-associated protein kinase 1 (Homo sapiens), sequence (Q13464 2-1354 limits assumed): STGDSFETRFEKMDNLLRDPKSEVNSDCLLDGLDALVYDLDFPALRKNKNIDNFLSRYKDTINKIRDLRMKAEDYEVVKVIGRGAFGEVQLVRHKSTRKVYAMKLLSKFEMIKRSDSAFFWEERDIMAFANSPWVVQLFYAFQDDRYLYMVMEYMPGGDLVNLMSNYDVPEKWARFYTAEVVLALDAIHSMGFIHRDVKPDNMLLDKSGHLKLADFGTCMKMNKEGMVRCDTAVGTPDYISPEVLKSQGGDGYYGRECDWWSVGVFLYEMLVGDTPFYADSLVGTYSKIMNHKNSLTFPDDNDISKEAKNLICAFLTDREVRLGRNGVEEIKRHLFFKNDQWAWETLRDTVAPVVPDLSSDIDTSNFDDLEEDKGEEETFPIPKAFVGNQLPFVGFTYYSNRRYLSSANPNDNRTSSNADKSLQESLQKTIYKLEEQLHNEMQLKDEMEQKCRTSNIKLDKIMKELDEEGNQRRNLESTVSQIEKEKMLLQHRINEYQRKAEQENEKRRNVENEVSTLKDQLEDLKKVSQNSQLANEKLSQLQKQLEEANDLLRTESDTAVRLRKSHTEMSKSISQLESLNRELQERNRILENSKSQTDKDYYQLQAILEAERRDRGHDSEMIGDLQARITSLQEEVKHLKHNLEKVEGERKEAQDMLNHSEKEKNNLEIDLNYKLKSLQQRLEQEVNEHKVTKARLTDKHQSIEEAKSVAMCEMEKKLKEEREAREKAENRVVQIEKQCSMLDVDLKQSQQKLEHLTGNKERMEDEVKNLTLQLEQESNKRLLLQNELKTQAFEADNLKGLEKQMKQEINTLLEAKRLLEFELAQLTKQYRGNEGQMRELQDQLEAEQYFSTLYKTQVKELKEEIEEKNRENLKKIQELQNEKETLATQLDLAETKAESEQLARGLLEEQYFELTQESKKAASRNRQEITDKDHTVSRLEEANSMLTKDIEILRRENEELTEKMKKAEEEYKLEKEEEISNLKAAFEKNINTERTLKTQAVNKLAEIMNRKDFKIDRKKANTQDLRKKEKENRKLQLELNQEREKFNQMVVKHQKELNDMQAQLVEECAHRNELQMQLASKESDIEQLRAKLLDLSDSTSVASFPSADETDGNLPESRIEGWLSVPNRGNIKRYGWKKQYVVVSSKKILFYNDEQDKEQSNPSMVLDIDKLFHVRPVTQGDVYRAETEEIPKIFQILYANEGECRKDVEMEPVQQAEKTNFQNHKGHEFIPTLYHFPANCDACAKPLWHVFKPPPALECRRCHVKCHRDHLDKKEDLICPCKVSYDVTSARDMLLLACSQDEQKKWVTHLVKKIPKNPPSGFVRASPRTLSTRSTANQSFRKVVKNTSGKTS
Casein kinase I isoform delta (Homo sapiens), sequence (P48730 whole entry, looked up, the tested form may be a part, canonical isoform): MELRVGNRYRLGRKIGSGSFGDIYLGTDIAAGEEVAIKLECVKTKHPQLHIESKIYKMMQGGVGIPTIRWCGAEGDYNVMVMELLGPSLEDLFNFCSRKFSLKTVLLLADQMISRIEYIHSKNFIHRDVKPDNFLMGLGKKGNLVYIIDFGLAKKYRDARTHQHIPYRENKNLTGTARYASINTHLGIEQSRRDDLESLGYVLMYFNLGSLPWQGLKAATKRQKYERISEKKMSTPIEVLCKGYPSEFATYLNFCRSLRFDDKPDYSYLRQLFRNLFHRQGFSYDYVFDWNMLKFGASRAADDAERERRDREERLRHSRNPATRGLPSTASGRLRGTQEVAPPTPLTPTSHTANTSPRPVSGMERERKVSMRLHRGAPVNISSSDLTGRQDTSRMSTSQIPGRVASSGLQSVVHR
Tyrosine-protein kinase ABL2 (Mus musculus), sequence (Q4JIM5 whole entry): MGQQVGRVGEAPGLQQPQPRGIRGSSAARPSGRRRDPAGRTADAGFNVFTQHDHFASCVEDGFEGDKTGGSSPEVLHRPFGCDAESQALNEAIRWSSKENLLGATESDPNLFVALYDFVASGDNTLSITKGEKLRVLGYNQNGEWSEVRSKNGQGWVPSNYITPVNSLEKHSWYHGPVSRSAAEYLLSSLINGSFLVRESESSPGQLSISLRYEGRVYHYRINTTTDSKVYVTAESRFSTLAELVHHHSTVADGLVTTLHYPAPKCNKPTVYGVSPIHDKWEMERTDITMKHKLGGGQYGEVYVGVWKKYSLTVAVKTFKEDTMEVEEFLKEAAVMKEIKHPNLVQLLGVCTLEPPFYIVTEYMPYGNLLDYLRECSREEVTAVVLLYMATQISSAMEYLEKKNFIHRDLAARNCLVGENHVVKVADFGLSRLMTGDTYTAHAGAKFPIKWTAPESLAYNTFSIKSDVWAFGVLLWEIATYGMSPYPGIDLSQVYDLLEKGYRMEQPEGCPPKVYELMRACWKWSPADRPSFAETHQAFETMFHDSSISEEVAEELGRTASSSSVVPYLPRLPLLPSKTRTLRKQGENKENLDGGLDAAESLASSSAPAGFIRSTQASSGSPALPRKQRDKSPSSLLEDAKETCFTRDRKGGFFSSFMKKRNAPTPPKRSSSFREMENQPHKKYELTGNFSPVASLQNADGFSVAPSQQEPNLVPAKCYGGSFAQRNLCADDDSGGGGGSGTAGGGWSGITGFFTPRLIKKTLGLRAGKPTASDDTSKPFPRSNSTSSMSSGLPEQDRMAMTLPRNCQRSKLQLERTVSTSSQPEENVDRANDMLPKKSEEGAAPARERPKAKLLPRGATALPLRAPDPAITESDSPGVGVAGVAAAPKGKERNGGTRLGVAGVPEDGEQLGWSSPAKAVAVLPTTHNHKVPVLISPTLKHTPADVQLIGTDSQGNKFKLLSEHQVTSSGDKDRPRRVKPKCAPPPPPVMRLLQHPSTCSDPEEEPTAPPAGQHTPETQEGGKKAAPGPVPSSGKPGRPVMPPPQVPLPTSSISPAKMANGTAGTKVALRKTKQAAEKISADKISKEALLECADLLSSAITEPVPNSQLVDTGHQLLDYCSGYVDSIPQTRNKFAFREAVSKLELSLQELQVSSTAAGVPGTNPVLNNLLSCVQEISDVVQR

CN1CCN(c2ccc(OC(F)(F)F)c(Nc3ncc4c(n3)-c3c(c(C(N)=O)nn3CCO)CC4)c2)CC1 [ONVANSERTIB]
IC50 [1]: > 10000 nM
inhibition [2]: 95.5%
Activity [3]: 123%
Activity [4]: 90%
Activity [5]: 145%
Activity [6]: 85%
Activity [7]: 93%
Activity [8]: 73%
IC50 (SF-295): 386 nM
IC50 (SH-SY5Y): 30 nM
IC50 (SK-N-MC): 73 nM
IC50 (MDA-MB-436): 93 nM
IC50 (MFM-223): 10 nM
IC50 (HCC1395): 49 nM
IC50 (HeLa): 60 nM
IC50 (HT-29): 39 nM
IC50 (A498): 1070 nM
IC50 (NCI-H322M): 183 nM
IC50 (HOP-62): 209 nM
IC50 (A-431): 59 nM
IC50 (CCRF-CEM): 55 nM
IC50 [9]: 36 nM
IC50 (MOLT-4): 45 nM
IC50 (Toledo): 42 nM
IC50 (SU-DHL10): 43 nM
Cmax [10]: 8.3 µM
half-life [11]: 1.6 h
Cmax [12]: 0.6 µM
Cmax [13]: 4.2 µM
inhibition in vivo at 45 mg/kg (HCT-116): 83%
Activity [14]: Toxic
inhibition (A2780): Active
